Bioassay records as filed in PubChem.
GRK2 inh: blocks RNA aptamer binding to human GRK2 | P25098 | bead flow cytometry, FAM-aptamer displacement from GRK2 | inhibition of aptamer binding, % at 10 µM | actives 0.59% (n = 330,000) | AID 488847;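 active = inhibition of aptamer binding above 40%, roughly 3 SD of noise, on plates passing a quality check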;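 note: median bead fluorescence of bound FAM aptamer so fluorescent compounds give negative values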
Target sequence (P25098 whole entry, looked up): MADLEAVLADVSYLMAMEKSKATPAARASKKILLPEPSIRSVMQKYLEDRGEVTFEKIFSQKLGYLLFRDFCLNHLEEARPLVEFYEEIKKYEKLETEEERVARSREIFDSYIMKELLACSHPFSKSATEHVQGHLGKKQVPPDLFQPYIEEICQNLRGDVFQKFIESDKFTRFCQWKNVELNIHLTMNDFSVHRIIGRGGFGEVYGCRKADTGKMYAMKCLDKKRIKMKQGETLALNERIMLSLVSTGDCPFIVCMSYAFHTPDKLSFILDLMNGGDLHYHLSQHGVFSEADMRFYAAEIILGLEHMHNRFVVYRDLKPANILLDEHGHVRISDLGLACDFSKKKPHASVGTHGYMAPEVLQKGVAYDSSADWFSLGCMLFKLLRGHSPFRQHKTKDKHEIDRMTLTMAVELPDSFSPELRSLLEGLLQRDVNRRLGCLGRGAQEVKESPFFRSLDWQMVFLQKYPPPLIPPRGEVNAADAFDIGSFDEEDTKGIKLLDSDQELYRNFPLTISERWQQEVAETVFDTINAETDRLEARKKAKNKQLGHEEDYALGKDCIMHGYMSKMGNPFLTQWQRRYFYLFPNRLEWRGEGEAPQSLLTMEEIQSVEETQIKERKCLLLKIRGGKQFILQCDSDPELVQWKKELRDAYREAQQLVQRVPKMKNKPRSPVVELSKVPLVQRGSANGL
procasp7 counter: counter-screen: procaspase-7 (human) activation | recombinant procaspase-7, Ac-DEVD-pNA absorbance 405 nm; D23A/D198A/D206A triple mutant, cannot self-cleave; scale: DMSO 0, 5 µM enzyme 100 | activation, % at 8.5 µM | actives 0.093% (n = 330,000);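 active = percent activation above the screen-wide mean plus 3 SD, cut at about 25% in these data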
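Assay system: Uncleavable procaspase-7 mutant enzyme | Input: 2 µM procaspase-7 mutant as dispensed | Timing: 1 h compound preincubation, 2 h substrate cleavage, 25 °C | Repeats: One well per compound | Control set: DMSO wells as 0%, DMSO with 5 µM added PC-7 as 100% | Technique: Epi-absorbance of released pNA at 405 nm, two timepoints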
T cell HTS: T cell immune modulation candidate | 2C CD8+ T cell-vesicle binding, flow cytometry; stronger effect = lower value | actives 0.068% (n = 330,000) | response (vesicle binding), % at 7 µM;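 active = response, share of CD8 T cells binding vesicles, and their 90th percentile fluorescence all below set limits, cut at about 80% in these data, passing the limit was not always enough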;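 note: values below 100% mean blocked vesicle binding to the CD8+ T cells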
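Read-out – percent CD8+ FL2 mean versus row control · System – murine 2C transgenic CD8+ T lymphocytes · Times – 1.5 h cell–vesicle binding at 37 °C, then 20 min icy labelling · Control set – naked vesicles low, QL9 vesicles with vehicle high · Detection – cytometric PE anti-B7-1 and Alexa647 anti-CD8 signals after 1% paraformaldehyde fixation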
CaV13 FRET inh: Disruptors of the CACNA1D IQ motif to Ca2+-dependent inactivation inhibitor domain association, primary screening, Förster resonance energy transfer in intact living …; actives 0.098% (n = 340,000); inhibition, % at 12.3 µM; HEK cells, CFP/YFP FRET ICDI-IQ, plate reader, 10 min; percent FRET-ratio fall versus neutral wells;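 active = mean replicate inhibition of at least 30% and at least 1% of replicates passing that level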
aDG glyco act: increases alpha dystroglycan glycosylation; Pro5-aDG cells, alpha-DG glycosylation AlphaScreen (IIH6); 0% Pro5, 100% B10-LARGE cell signal; activation, % at 10 µM; actives 0.22% (n = 360,000); AID 624168;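 active = activation of at least 8% versus controls, or a plate z-score of at least 8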;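 note: Pro5 are CHO cells carrying HIG-tagged alpha-DG that lacks glycosylation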
procasp3 activ: activates human procaspase-3; recombinant procaspase-3 D3A, Ac-DEVD-pNA absorbance 405 nm; AID 463141; P42574; actives 0.11% (n = 330,000); activation, % at 8.5 µM;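 active = activation above the mean of all tested compounds plus 3 SD, cut at about 21% in these data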
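Assay system – Procaspase-3 D3A mutant · Benchmarks – DMSO low control, extra-enzyme high control · Technique – 405 nm absorbance of p-nitroaniline, reads at 0 and 120 min · Doses – 8.5 µM nominal · Measure – % activation between DMSO and enzyme-spiked controls · Also added – Ac-DEVD-pNA chromogenic peptide substrate · Schedule – 1 h compound preincubation, 2 h substrate hydrolysis at 25 °C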
GRK2 CP1: confirmation of human GRK2 inhibitors displacing RNA aptamer; AID 504451; actives 4% (n = 2,000); shares compounds with GRK2 inh; aptamer displacement, % at 10 µM; bead-bound GRK2, FAM-aptamer displacement, flow cytometry;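 active = aptamer displacement above 40%, near three times the noise of non-fluorescent compounds, on plates passing quality checks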;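 note: negative values mostly reflect intrinsic compound fluorescence rather than true enhancement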
Aptamer quench 1: quenches fluorescent RNA aptamer, GRK2 hit artifact | 110 tested, under 10 active | shares compounds with GRK2 inh | fluorescence change (kMESF span), kMESF (test concentration not listed) | Fluorescent RNA aptamer beads, quenching, flow cytometry; stronger effect = higher value;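 active = compounds whose bead fluorescence drops by more than 37 kMESF across the dose range, marking them as dye quenchers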
Aptamer quench SP: counter-screen for GRK2 aptamer inhibitors: fluorescent aptamer quenchers; shares compounds with GRK2 inh; Carboxyfluorescein RNA aptamer on beads, flow cytometry quenching; stronger effect = lower value; fluorescence response (% of DMSO), % at 10 µM; 2,000 tested, under 10 active;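 active = compounds that quench the bead-bound fluorescent RNA probe, cutting fluorescence to under half of the solvent control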;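 note: counterscreen run without GRK2 so only probe quenching by compound is measured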
GRK2 CP2: confirmation of human GRK2 inhibitors binding RNA aptamer site. inhibition of aptamer binding, % at 10 µM. shares compounds with GRK2 inh. 360 tested, under 10 active. bead-bound GRK2, FAM-aptamer displacement, flow cytometry;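 active = inhibition of aptamer binding above 40%, about triple the noise seen with nonglowing compounds, on plates passing quality control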;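 note: negative values mostly come from compounds that fluoresce themselves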
FAM quench SP: aptamer fluorescence quenching in GRK2 counter-screen | fluorescence response vs DMSO, % at 10 µM | carboxyfluorescein RNA aptamer beads, flow cytometry quenching; stronger effect = lower value | shares compounds with GRK2 inh | 360 tested, under 10 active;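 active = response vs DMSO under 50%, meaning signal dropped by over half, treated as fluorescence quencher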;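 note: labelled aptamer on streptavidin beads without GRK2 as a quench counter-screen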
Of the large screens only hits and unclear results are named; the others gave an inactive call (follow-up assays come after a bar, where shown). Compounds with a hit are over-represented: about 1.1% of the library has one in this group of screens.

CC(CCc1ccc(O)cc1)NCc1ccc(Br)cc1 (stereo not drawn)	none
COc1cc(C(C#N)N2N=C(c3ccccc3)CC2c2ccccc2)ccc1O (stereo not drawn)	none
CC1CN(C(=O)c2cccc(COc3ccccc3Cl)c2)CC(C)O1 (stereo not drawn)	GRK2 inh 98 | GRK2 CP1 inactive | Aptamer quench SP inactive
NC(Cc1ccc(O)cc1)C(=O)NN=Cc1ccccc1O (stereo not drawn)	none (no result: GRK2 inh, procasp7 counter, T cell HTS, aDG glyco act, procasp3 activ)
COc1ccc(S(=O)(=O)N(C)Cc2ccc3c(c2)OCCO3)cc1	GRK2 inh 42 | GRK2 CP1 inactive | Aptamer quench SP inactive
CCc1nnc(NC(=O)CCS(=O)(=O)Cc2ccccc2)s1	none
CCCCOCCCNc1ncnc2c1[nH]c1ccccc12	GRK2 inh 53 | GRK2 CP1 inactive | Aptamer quench SP inactive
CC(C)NC(=O)c1cc2c(=O)n3ccccc3nc2s1	none
COc1cc2oc3ccc(C#Cc4ccc(N)cc4)cc3c(=O)c2cc1OC	none
Nc1c2c(nc3sc4c(c13)CCCC4)CCCCCC2	GRK2 inh 83 | GRK2 CP1 inactive | Aptamer quench SP inactive
Cc1cccc(CN2CCN(Cc3ccc4nonc4c3)CC2CCO)n1 (stereo not drawn)	GRK2 inh 41 | GRK2 CP1 inactive | Aptamer quench SP inactive
C[C@H](c1ccccc1)N1C[C@@H](COCc2ccccc2)Oc2cccc(N3CCCC3)c2S1(=O)=O	none (no result: GRK2 inh, procasp7 counter, T cell HTS, aDG glyco act, procasp3 activ)
O=C(CNC(=O)c1ccccc1)N/N=C/c1ccccc1Cl	GRK2 inh 47 | GRK2 CP1 inactive | Aptamer quench SP inactive
NC(=O)c1ccc(NC(=O)COC(=O)c2cc3c(s2)CCC3)cc1	GRK2 inh 52 | GRK2 CP1 inactive | Aptamer quench SP inactive
Cc1[nH][nH]c(=O)c1C(c1ccc(-c2cccc(Cl)c2)o1)c1c(C)[nH][nH]c1=O	none (no result: CaV13 FRET inh)
Cn1cnc(Sc2ncnc3nc[nH]c23)c1[N+](=O)[O-]	GRK2 inh 96 | GRK2 CP1 inactive | Aptamer quench SP inactive
c1ccc2sc(N3CCOCC3)nc2c1	none
C[C@]12C=CC(=O)C=C1CC[C@@H]1C2C(O)C[C@@]2(C)C1CC[C@]2(O)C(=O)COC(=O)CCC(=O)NC(CC(=O)O)C(=O)O (stereo partly drawn)	none
CCCNC(=O)CSc1nc(-c2cccs2)cc(C(F)(F)F)n1	none
O=C(C(=O)N1CCC(CNS(=O)(=O)Cc2ccccc2)CC1)c1cccs1	none (no result: GRK2 inh, procasp7 counter, T cell HTS, aDG glyco act, procasp3 activ)
CCCC[N+](C)(C)CCC(=O)NC(C)(C)CS(=O)(=O)[O-]	none (no result: CaV13 FRET inh) | GRK2 CP1 inactive | Aptamer quench 1 inactive | Aptamer quench SP inactive
O=C(Nc1ccc(Cl)cn1)c1ccc(-c2cc(Cl)ccc2Cl)o1	GRK2 inh 42 | GRK2 CP2 inactive | FAM quench SP inactive
Nc1nc2sc3c(c2c(=O)s1)CCCC3	none
O=S1(=O)c2ccc(Br)cc2OC2CCCC[C@@H]2N1Cc1ccccc1 (stereo partly drawn)	none (no result: GRK2 inh, procasp7 counter, T cell HTS, aDG glyco act, procasp3 activ)
O=S(=O)(c1ccccc1OC(F)(F)F)N1CCN(c2ccnc3cc(Cl)ccc23)CC1	GRK2 inh 77 | GRK2 CP2 inactive | FAM quench SP inactive
O=C(COc1cccc(F)c1)NNC(=O)Cc1ccc(S(=O)(=O)N2CCOCC2)s1	GRK2 inh 46.0 | GRK2 CP1 inactive | Aptamer quench SP inactive
C=CCn1c(SCC(=O)Nc2ncc(Cc3ccc(Br)cc3)s2)nnc1-c1ccncc1	GRK2 inh 91 | GRK2 CP1 inactive | Aptamer quench SP inactive
Cc1nc(N)c(C#N)c(-c2cccnc2)c1-c1ccccc1	none
CC(C)NC(=O)COC(=O)c1ccccc1CSC1=NCCS1	none
COc1cccc(CNC(=O)C2CCN(Cc3cnn(-c4ccccc4)c3-n3cccc3)CC2)c1	none
O=C(Nc1cc(C(=O)N2CCOCC2)cc(C(=O)N2CCOCC2)c1)c1cc(F)c(F)cc1Cl	none | GRK2 CP1 inactive | Aptamer quench SP inactive
O=C(NCc1ccccn1)C1CCN(Cc2cnn(-c3ccccc3)c2-n2cccc2)CC1	none | GRK2 CP1 inactive | Aptamer quench SP inactive
COc1ccc(C(=O)N(Cc2ccccc2)c2cccc(C)c2)c(OC)c1OC	none
Cc1cc(N2CCNC[C@H]2C)ccc1N1CCN(Cc2ccccc2)[C@@H](C)C1	none (no result: GRK2 inh, procasp7 counter, T cell HTS, aDG glyco act, procasp3 activ)
NC(=O)C1CCN(C(=O)CN2CCc3ccccc32)CC1	none (no result: CaV13 FRET inh)
CCC1NC(=S)NC(C)=C1C(=O)c1ccccc1 (stereo not drawn)	none
CCCCNC(=O)C[C@H]1C[C@@]2(C(=O)OC)C(=C[C@H](COCc3ccccc3)O[C@@H]2C)N(Cc2ccc3c(c2)OCO3)C1=O	none (no result: GRK2 inh, procasp7 counter, T cell HTS, aDG glyco act, procasp3 activ)
C=CCn1cccc(C(=O)Nc2ccc(OC)c(OC)c2)c1=O	GRK2 inh 48 | GRK2 CP1 inactive | Aptamer quench SP inactive
COc1ccc(OC)c(NC(=O)Cc2c(C(=O)O)n(C)c3ccccc23)c1	GRK2 inh 47 | GRK2 CP2 inactive | FAM quench SP inactive
CC1(C(=O)Nc2ccc(Cl)cc2)Cc2c(-c3cccc(C(F)(F)F)c3)ccnc2O1 (stereo not drawn)	none (no result: GRK2 inh, procasp7 counter, T cell HTS, procasp3 activ)
Fc1ccc(N2CCN(c3nc(CN4CCOCC4)nc4scc(-c5ccccc5)c34)CC2)cc1	none
O=C(Nc1ccc(S(=O)(=O)Nc2nccs2)cc1)c1cc(-c2ccccn2)nc2ccccc12	none
COc1ccc(NC2CCCN(C(=O)c3ccccc3N3CCOCC3)C2)cc1OC (stereo not drawn)	none (no result: CaV13 FRET inh)
